Tests used:
[1] = biological target: T1, C-X-C chemokine receptor type 2 (Homo sapiens, UniProt P25025); assay: Displacement of [125I]IL-8 from human CXCR2 expressed in mouse BaF3 cells by liquid scintillation counting; assay type: cell-based
T1 sequence (P25025 whole entry): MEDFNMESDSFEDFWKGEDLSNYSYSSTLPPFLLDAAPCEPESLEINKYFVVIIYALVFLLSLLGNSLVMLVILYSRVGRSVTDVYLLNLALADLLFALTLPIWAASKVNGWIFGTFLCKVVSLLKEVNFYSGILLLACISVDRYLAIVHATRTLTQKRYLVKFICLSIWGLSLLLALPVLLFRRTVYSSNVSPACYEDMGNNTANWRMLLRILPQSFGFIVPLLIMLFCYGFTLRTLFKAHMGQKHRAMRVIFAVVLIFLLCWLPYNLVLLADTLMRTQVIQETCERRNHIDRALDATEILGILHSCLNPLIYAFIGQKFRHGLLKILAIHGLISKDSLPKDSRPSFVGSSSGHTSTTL
Procedure, shortened: (§1)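 SPA competition binding with receptor-overexpressing membranes (CXCR2 or CXCR1, CXCR1 at twice the membrane amount) mixed with 2 mg/mL wheatgerm-agglutinin-coated SPA beads. Buffer was 25 mM HEPES, 3 mM MgCl2, pH 7.4; the membrane and bead mix was held on ice 5 min. Tracer was [125I]IL-8 from a 0.040 nM stock. Compounds were half-log serially diluted in DMSO. Plates were incubated 2 h at room temperature, protected from light, then counted by liquid scintillation.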

[2] = biological target: T2, C-X-C chemokine receptor type 1 (Homo sapiens, UniProt P25024); assay: Displacement of [125I]IL-8 from human CXCR1 expressed in mouse BaF3 cells by liquid scintillation counting; assay type: cell-based; procedure, shortened: as §1
T2 sequence (P25024 whole entry): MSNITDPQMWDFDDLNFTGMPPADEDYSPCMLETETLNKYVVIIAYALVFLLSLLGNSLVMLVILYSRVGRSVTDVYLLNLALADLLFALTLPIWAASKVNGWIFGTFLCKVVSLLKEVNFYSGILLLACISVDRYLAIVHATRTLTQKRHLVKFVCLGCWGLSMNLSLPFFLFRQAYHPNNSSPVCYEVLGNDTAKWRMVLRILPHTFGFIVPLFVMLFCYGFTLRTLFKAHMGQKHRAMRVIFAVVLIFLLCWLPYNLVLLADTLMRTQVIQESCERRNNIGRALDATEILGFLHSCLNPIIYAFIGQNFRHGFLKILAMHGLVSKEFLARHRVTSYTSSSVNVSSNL

Homo sapiens = species on record: Homo sapiens; assay: Selectivity ratio of Ki for human CXCR1 to Ki for human CXCR2
Procedure, shortened: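 Scintillation proximity binding assays on membranes over-expressing CXCR2 or CXCR1, with CXCR1 membranes at twice the CXCR2 membrane level. Membranes were premixed with 2 mg/mL wheatgerm-agglutinin SPA beads in 25 mM HEPES, 3 mM MgCl2, pH 7.4, 5 min on ice. Half-log serial DMSO dilutions were added with [125I]IL-8 (0.040 nM stock). Plates were kept 2 h at room temperature in the dark, then read by scintillation counting.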

[3] = Metabolic stability in human liver microsomes assessed as compound remaining at 1 uM after 120 mins; assay type: ADME, Microsome; conditions: read-out: Stability
[4] = Metabolic stability in human liver microsomes assessed as half life at 1 uM; assay type: ADME, Microsome
[5] = Metabolic stability in rat liver microsomes assessed as half life at 1 uM; assay type: ADME, Microsome

Compound: CCN(Nc1c(Nc2cccc(C(=O)N(C)C)c2O)c(=O)c1=O)C(=O)c1ccc(F)cc1
- Ki [1]: 0.26 µM
- Ki [2]: > 12 µM
- Ratio Ki (Homo sapiens): > 46

Compound: CCN(Cc1ccc(F)cc1)Nc1c(Nc2cccc(C(=O)N(C)C)c2O)c(=O)c1=O
- Ki [1]: 7.2 µM
- Ki [2]: > 12 µM

Compound: CCN(CC)Nc1c(Nc2cccc(C(=O)N(C)C)c2O)c(=O)c1=O
- IC50 [1]: 1.86 µM
- Ki [1]: 0.12 µM
- Ki [2]: 9.7 µM
- Ratio Ki (Homo sapiens): 80
- remaining at 2 h, 1 µM [3]: > 50%
- half-life at 1 µM [4]: > 2 h
- half-life at 1 µM [5]: 1.4 h

Compound: CCN(Nc1c(Nc2cccc(C(=O)N(C)C)c2O)c(=O)c1=O)c1ccccc1
- Ki [1]: 0.11 µM
- Ki [2]: 4.1 µM
- Ratio Ki (Homo sapiens): 40
- remaining at 2 h, 1 µM [3]: > 50%
- half-life at 1 µM [4]: > 2 h

Compound: CCN(Nc1c(Nc2cccc(C(=O)N(C)C)c2O)c(=O)c1=O)c1ccc(OC)cc1
- Ki [1]: 0.18 µM
- Ki [2]: 6.5 µM
- Ratio Ki (Homo sapiens): 40

Compound: CCNNc1c(Nc2cccc(C(=O)N(C)C)c2O)c(=O)c1=O
- IC50 [1]: 5.49 µM

Compound: CCN(Nc1c(Nc2cccc(C(=O)N(C)C)c2O)c(=O)c1=O)C(C)=O
- IC50 [1]: 3.29 µM
- Ki [1]: 0.32 µM
- Ki [2]: > 12 µM

Compound: CCN(Nc1c(Nc2cccc(C(=O)N(C)C)c2O)c(=O)c1=O)c1ccccn1
- Ki [1]: 0.13 µM
- Ki [2]: 5.2 µM
- Ratio Ki (Homo sapiens): 40
- remaining at 2 h, 1 µM [3]: > 50%
- half-life at 1 µM [4]: > 2 h

Compound: CCN(Nc1c(Nc2cccc(C(=O)N(C)C)c2O)c(=O)c1=O)c1ccc(F)cc1
- Ki [1]: 0.55 µM
- Ki [2]: > 12 µM
- Ratio Ki (Homo sapiens): > 20

— ChEMBL document CHEMBL1156021, “Design, synthesis, and evaluation of novel 3-amino-4-hydrazine-cyclobut-3-ene-1,2-diones as potent and selective CXCR2 chemokine receptor antagonists” (Bioorg Med Chem Lett, 2009)
